# Measurements pooled from the literature.
# Each line is one published result; the experiments were not run side by side.
# Effect on: metabolic stability
# Species: human
SMILES,system,setting,half-life
O=c1c2c([nH]c3cc(Oc4ccc(OC(F)(F)F)cc4)c(F)cc13)CCCC2,liver microsomes,"1 µM, pH 7.4",19.1 min
O=c1c2cc(Cl)c(CO)cc2[nH]c(=S)n1Cc1cccnc1,liver microsomes,"1 µM, pH 7.4",57.1 min
c1ccc(Oc2ccc(Nc3c4c(nc5ccccc35)CCC4)cc2)cc1,liver microsomes,0.5 µM,57 min
COCC(=O)OCc1cc2[nH]c(=S)n(Cc3cccnc3)c(=O)c2cc1Cl,liver microsomes,"1 µM, pH 7.4",< 5 min
NCc1ccc(-c2nn(Cc3ccccc3)c3ccccc23)o1,liver microsomes,,34 min
CCN(CC)CCNC(=O)c1c(C)[nH]c(/C=C2\C(=O)Nc3ccc(F)cc32)c1C,liver microsomes,1 µM,24.3 min
Cc1[nH]c(C)c(S(=O)(=O)Nc2ccc(C(F)(F)F)c(Cl)c2)c1C(=O)N1CCC(F)(F)C1,liver microsomes,,10.2 min
Cc1cccc(CNC(=O)c2cn(CCNC(=O)c3ccccc3Sc3c([N+](=O)[O-])ncn3C)c3cc4c(cc3c2=O)OCO4)n1,blood,"1 µM, whole blood",509 min
C=CCn1c(=O)c2cnc(Nc3ccc(N4CCN(C)CC4)cc3)nc2n1-c1ccc2c(n1)[C@@](O)(CC)CC2,hepatocytes,,93 min
Cc1ncsc1-c1ccc([C@H](CC(=O)N2CC3(C2)CN(c2ccc(C#Cc4ccc(C(=O)N5CCC(n6cc(-c7ccc8c(c7)CCN8C(=O)Cc7cccc(OC(F)(F)F)c7)c7c(N)ncnc76)CC5)cc4)cn2)C3)NC(=O)[C@@H]2C[C@@H](O)CN2C(=O)[C@@H](NC(=O)C2(F)CC2)C(C)(C)C)cc1,hepatocytes,1 µM,> 120 min
O=c1c2ccccc2[nH]c2cc(Oc3ccc(OC(F)(F)F)cc3)ccc12,liver microsomes,"1 µM, pH 7.4",> 60 min
O=c1c2cc(Cl)ccc2[nH]c(=S)n1Cc1ccc(-c2nnn[nH]2)nc1,liver microsomes,"1 µM, pH 7.4",> 186 min
O=c1c2c([nH]c3ccc(Oc4ccc(OC(F)(F)F)cc4)cc13)CCCC2,liver microsomes,"1 µM, pH 7.4",25.1 min
O=C(N1CCCCC1)C12CC(c3ccccc3)(C1)C2,liver microsomes,"2 µM, pH 7.4",70.2 min
Cc1ccc(OCC(=O)N[C@@H](Cc2c[nH]c3ccccc23)C(=O)OC(C)C)cc1,liver microsomes,20 mM,352 min
Cc1c(C)n(Cc2cccc(OC(C)(C)C(=O)O)c2)c2ccc(C(=O)N[C@@H](C)c3ccc(C(C)(C)C)cc3)cc12,liver microsomes,,> 60 min
O=c1c2cc(Cl)ncc2[nH]c(=S)n1Cc1cccnc1,liver microsomes,"1 µM, pH 7.4",> 186 min
CN1CCC(Oc2ccc3c(=O)c4c(F)cc(Cl)cc4[nH]c3c2)CC1,liver microsomes,"1 µM, pH 7.4",55.7 min
CCCCCCCCCCCCCCCC(=O)NCCOC(=O)C[C@@H](CN)CC(C)C,liver microsomes,"1 µM, pH 7.4",60.3 min
O=c1c2c([nH]c3cc(OC(F)(F)F)ccc13)CCCC2,liver microsomes,"1 µM, pH 7.4",8.01 min
OCc1ccc(-c2nn(Cc3ccccc3)c3ccccc23)o1,liver microsomes,,7 min
O=c1c2ccc(Oc3ccccc3OC(F)(F)F)cc2[nH]c2cc(Cl)cc(F)c12,liver microsomes,"1 µM, pH 7.4",> 60 min
CCN(CC)CCNC(=O)c1c(C)[nH]c(/C=C2\C(=O)Nc3ccc(F)cc32)c1C,liver microsomes,"1 µM, pH 7.4",1630 min
CCCN(CCC)CCCOc1ccc2c(=O)c3c([nH]c2c1)CCCC3,liver microsomes,"1 µM, pH 7.4",37.3 min
Cc1cc2c(C(=O)O)cccc2n1-c1nc2c(c(NCc3ccccc3)n1)CCCN2,liver microsomes,"1 µM, pH 7.4",> 120 min
O=c1c2c([nH]c3cc(Nc4ccc(OC(F)(F)F)cc4)ccc13)CCCC2,liver microsomes,"1 µM, pH 7.4",20.7 min
NC(=NCCC[C@@H](C(=O)NCc1ccccc1)n1cc(-c2ccc(-c3ccccc3)cc2)nn1)c1ccc([N+](=O)[O-])o1,liver microsomes,,29 min
